Assays:
SK-N-MC cells = experiment: CGRP-induced Ca2+ signaling, desensitization and resensitization; type: cell-based, human; conditions: SM-19712 10 μM
Outline: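 SK-N-MC cells (endogenous CLR/RAMP1) were loaded with Fura-2AM for [Ca2+]i at 37°C. Single challenge used CGRP 100 nM. Desensitization: CGRP 100 nM or vehicle (1 h, 37°C), wash, CGRP-free recovery (4 h for resensitization), then CGRP 100 nM rechallenge. SM-19712 10 μM or DMSO was preincubated 20–60 min and kept throughout. Response was expressed as % of vehicle-treated cells.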

[1] = system: HEK-CLR-RAMP1+βARR2-GFP cells; experiment: Trafficking and colocalization of β-arrestin2-GFP and CLR/RAMP1; type: cell-based, human; conditions: recovery up to 4 h in CGRP-free medium
Outline: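 HEK-CLR-RAMP1 cells transiently transfected with β-arrestin2-GFP had surface CLR (HA11) and RAMP1 (Myc) labelled. Cells were given CGRP (2 min to 1 h), washed, and recovered in CGRP-free medium for 1–4 h. SM-19712 10 μM, bafilomycin A1 0.15 or 1 μM, or DMSO was preincubated 20–60 min and kept throughout. After PFA fixation and confocal imaging, β-arrestin2/CLR endosomal colocalization coefficient was measured at 4 h recovery.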

Cc1nn(-c2ccccc2)c(NC(=O)NS(=O)(=O)c2ccc(Cl)cc2)c1C#N.[Na] [SM-19712]
Effect on response to a single challenge with CGRP ([Ca2+]i) (SK-N-MC cells; CGRP 100 nM): did not affect magnitude or duration
Effect on desensitization of CGRP-induced Ca2+ signaling (SK-N-MC cells): did not affect desensitization
Inhibition of resensitization of CGRP-induced Ca2+ signaling (SK-N-MC cells; 4 h recovery): 33%
Effect on localization of CLR (RAMP1) and β-arrestin2 during recovery [1]: caused their retention in endosomes
